The source of these data is ChEMBL document CHEMBL1145402, “Discovery of potent and muscle selective androgen receptor modulators through scaffold modifications” (J Med Chem, 2007).

The target of one data set is T1, Androgen receptor (Homo sapiens, UniProt P10275).
T1 sequence (P10275 whole entry): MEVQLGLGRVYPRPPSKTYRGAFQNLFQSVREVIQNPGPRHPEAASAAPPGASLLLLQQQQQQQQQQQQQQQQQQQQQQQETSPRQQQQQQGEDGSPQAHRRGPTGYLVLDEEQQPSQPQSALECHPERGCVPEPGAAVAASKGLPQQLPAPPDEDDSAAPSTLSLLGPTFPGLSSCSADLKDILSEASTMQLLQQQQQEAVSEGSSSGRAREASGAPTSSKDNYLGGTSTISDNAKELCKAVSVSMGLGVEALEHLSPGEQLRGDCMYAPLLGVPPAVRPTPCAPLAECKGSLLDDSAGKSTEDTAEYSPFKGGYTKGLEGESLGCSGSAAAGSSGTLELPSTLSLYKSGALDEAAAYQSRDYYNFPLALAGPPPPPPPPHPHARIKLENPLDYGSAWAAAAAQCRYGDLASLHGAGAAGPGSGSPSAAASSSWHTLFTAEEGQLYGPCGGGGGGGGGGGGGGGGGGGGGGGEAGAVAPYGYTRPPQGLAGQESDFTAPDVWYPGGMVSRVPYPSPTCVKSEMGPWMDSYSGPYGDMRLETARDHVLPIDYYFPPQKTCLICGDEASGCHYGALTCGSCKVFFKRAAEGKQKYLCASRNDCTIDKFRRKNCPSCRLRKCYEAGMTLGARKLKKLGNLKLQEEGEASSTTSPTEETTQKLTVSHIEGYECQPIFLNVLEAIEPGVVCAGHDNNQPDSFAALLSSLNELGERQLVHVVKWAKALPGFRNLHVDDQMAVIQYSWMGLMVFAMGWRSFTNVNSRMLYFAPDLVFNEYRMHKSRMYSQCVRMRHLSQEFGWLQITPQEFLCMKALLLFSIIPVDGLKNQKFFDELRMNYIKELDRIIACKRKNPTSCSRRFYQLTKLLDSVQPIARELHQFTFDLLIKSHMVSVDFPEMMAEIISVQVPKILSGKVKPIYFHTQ
As to the kind of experiment: Agonist activity at androgen receptor expressed in C2C12 mouse cells by luciferase reporter transactivation assay. The class given is functional, cell-based. On the technique in general: In a reporter assay the amount or activity of a reporter protein is the signal.

A further data set concerns the target hERG (Homo sapiens, UniProt Q12809). As to the kind of experiment: Inhibition of hERG at 30 uM by patch clamp method. The class given is toxicity. On the technique in general: The hERG channel carries a current that helps repolarise heart muscle cells.
A further data set addresses Cytochrome P450 2D6 (Homo sapiens, UniProt P10635). As to the kind of experiment: Inhibition of CYP2D6. Type of data set: ADME.
Another data set deals with Cytochrome P450 2C9 (Homo sapiens, UniProt P11712). As to the kind of experiment: Inhibition of CYP2C9. The class given is ADME.
Chain of Cytochrome P450 2C9 (P11712 whole entry): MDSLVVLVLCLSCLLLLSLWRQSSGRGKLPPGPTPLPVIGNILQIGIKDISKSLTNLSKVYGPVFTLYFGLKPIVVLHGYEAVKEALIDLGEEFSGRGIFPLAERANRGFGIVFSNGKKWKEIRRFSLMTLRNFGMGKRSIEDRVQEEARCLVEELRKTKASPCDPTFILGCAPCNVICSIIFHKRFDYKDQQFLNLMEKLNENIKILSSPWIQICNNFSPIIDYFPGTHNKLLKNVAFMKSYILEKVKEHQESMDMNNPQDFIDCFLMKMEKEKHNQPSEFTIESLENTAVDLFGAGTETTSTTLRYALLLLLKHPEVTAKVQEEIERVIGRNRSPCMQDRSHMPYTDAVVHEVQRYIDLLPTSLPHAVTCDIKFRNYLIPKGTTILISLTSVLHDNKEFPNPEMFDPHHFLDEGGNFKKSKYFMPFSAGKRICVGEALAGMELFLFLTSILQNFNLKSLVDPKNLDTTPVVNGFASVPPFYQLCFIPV
Data set [1] is described as follows: AUC(0-4h) in Sprague-Dawley rat at 10 mg/kg. The class given is ADME, organism-based. On the set-up: time < 5 hr, dose 10 mg/kg. As to conditions: plasma.
The nature of data set [2]: Aqueous solubility of the compound. Type of data set: physicochemical.
Data set [3] in a line: Clearance in Sprague-Dawley rat at 10 mg/kg, po and 5 mg/kg, iv. The class given is ADME, organism-based. As to conditions: in vivo. In short, it runs like this: (§1)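 Rat pharmacokinetics used 5 mg/kg i.v. and 10 mg/kg p.o. dosing. Oral bioavailability (F%), half-life, oral Tmax and total body clearance were derived from plasma concentrations.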
Another data set deals with Rattus norvegicus. As to the kind of experiment: Stimulation of ventral prostate tissue weight in Sprague-Dawley rat at 1 mg/kg, po after 14 days. Type of data set: functional, Prostate gland. In short, it runs like this: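 Mature male rats were castrated two weeks before treatment. Compound was given […] once daily for two weeks, then levator ani muscle and ventral prostate were weighed. Weights are expressed as percent of a sham-operated, vehicle-treated intact control group, ±SEM.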

Data set [4] in a line: Tmax in Sprague-Dawley rat at 10 mg/kg, po. The class given is ADME, organism-based. Details: dose 10 mg/kg, route oral. As to conditions: in vivo. In short, it runs like this: as §1
A short description of data set [5]: Binding affinity to progesterone receptor. Details: species or system Homo sapiens.
The target of a further data set is T2, Aromatase (Homo sapiens, UniProt P11511).
T2 sequence (P11511 whole entry): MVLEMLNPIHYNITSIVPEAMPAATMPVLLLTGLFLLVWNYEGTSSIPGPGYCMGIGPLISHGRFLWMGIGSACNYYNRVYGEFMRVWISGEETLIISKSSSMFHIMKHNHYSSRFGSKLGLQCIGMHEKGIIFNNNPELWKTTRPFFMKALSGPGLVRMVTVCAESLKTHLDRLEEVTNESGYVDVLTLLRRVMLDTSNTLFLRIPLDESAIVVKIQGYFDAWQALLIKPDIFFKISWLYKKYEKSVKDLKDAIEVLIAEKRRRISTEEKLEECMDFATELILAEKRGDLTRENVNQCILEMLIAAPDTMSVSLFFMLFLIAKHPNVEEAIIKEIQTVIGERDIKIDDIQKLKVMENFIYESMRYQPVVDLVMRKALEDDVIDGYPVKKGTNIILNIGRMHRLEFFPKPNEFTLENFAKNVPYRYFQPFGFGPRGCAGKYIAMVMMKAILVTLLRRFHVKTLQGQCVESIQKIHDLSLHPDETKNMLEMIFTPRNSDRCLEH
As to the kind of experiment: Inhibition of aromatase.

Another data set addresses T3, Glucocorticoid receptor (Homo sapiens, UniProt P04150).
T3 sequence (P04150 whole entry): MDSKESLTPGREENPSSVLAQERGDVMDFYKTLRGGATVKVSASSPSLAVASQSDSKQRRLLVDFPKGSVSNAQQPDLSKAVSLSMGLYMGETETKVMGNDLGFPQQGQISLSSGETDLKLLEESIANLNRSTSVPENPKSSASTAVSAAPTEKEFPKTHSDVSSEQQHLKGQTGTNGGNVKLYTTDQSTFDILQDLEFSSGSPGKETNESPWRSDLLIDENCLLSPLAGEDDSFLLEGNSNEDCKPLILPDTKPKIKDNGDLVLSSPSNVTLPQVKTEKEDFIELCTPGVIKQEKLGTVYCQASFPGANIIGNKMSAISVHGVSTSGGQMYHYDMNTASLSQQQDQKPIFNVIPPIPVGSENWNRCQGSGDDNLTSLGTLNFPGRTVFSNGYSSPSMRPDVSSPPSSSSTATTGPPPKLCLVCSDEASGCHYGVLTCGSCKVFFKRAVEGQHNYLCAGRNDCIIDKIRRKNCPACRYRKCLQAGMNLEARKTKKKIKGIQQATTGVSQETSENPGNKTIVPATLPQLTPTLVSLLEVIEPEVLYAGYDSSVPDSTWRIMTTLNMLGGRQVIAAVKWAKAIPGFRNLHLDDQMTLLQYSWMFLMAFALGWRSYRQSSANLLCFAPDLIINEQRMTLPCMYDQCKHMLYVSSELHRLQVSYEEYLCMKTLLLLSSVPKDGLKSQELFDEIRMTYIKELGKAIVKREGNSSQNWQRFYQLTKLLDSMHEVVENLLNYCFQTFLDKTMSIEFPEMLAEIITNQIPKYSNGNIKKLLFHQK
As to the kind of experiment: Binding affinity to glucocorticoid receptor.

Data set [6] can be described thus: Toxicity against human hepatocyte. Type of data set: cell-based. The conditions noted are these: hepatocytes.

For orientation: EC50 means the concentration that produces a half-maximal response. A high value points to lower potency in that assay. As a reminder, the inhibition is the drop in the measured response relative to a control, in per cent. Read a low inhibition as a weak effect. In general, IC50 refers to the point on the concentration scale where inhibition reaches its midpoint. For orientation: AUC(0-t) means the area under the concentration-time curve up to a stated or last time point. As a reminder, the solubility is the dissolved amount per volume that the medium holds. Low readings indicate little dissolved substance, high ones much dissolved substance. What is called Tmax is the time from dosing to the highest level. The term Ki denotes a dissociation constant, usually derived from enzyme kinetics or from competition with a known ligand. A lower Ki goes with higher affinity.

Converted amounts (≈) assume the structure as drawn.

Chain of Cytochrome P450 2D6 (P10635 whole entry): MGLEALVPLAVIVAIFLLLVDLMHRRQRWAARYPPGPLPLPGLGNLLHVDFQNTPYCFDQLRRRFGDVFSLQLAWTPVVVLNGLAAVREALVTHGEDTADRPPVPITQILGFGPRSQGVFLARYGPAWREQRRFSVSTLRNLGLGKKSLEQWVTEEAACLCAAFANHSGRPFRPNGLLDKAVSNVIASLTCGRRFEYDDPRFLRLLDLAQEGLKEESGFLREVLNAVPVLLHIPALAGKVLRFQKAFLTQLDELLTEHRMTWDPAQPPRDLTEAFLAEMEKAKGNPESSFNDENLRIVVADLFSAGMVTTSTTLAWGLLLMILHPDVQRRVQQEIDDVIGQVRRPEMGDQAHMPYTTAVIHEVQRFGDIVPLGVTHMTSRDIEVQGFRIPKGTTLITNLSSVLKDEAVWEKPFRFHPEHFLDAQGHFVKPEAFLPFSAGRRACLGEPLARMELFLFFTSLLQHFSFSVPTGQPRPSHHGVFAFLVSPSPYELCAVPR
Chain of hERG (Q12809 whole entry): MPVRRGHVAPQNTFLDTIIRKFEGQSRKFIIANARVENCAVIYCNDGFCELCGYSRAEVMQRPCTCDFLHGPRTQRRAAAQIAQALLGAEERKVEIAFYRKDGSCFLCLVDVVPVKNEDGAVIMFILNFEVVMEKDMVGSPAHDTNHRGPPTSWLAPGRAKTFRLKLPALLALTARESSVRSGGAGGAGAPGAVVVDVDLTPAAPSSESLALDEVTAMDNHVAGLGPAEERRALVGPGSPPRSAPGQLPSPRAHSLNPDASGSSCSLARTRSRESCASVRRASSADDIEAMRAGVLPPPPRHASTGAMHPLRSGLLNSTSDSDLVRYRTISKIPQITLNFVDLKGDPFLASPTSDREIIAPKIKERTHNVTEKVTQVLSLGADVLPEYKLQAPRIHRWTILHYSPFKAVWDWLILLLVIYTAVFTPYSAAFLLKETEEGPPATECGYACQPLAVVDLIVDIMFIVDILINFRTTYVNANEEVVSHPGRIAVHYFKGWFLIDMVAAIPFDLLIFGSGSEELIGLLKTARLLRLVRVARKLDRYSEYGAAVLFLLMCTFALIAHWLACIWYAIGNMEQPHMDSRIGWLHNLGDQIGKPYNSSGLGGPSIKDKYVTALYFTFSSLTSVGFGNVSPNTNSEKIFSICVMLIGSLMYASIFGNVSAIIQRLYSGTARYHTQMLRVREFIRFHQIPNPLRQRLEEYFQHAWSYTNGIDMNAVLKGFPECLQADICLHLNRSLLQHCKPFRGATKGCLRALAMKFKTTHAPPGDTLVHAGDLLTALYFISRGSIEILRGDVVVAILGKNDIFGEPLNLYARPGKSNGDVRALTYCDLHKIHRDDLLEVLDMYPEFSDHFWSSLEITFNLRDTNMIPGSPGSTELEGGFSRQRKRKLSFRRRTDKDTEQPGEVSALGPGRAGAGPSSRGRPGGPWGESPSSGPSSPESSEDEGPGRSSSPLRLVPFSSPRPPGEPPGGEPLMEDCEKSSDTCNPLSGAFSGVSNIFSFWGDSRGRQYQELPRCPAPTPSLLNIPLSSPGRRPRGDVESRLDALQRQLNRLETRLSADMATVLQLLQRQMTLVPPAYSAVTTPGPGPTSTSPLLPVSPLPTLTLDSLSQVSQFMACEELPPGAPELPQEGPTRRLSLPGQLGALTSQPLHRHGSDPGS

Compound `CC[C@H]1[C@@H]2[C@@H](O)CCN2C(=O)N1c1ccc(C#N)c(Cl)c1C` returned an EC50 on Androgen receptor of 0.0018 µM. In addition, the inhibition at 30 µM at hERG stood at 6%. The IC50 against Cytochrome P450 2D6 was more than 40 µM; against Cytochrome P450 2C9, more than 40 µM; on Aromatase, more than 100 µM; in data set [6] it was more than 200 µM. In data set [1], the AUC(0-t) at 5 h was 6.08 µM·h. In data set [2], the solubility turned out to be 242 µg/mL (≈ 757 µM). Further, the clearance in [3] was 58 mL/min/kg. This compound also had an Activity in the data set on Rattus norvegicus of 24%. Besides, in data set [4], the Tmax was 48 min. Moreover, the Ki (in data set [5]; on Glucocorticoid receptor) was more than 10 µM each time.
